A selection: hits, their analogues and other compounds. The true share with any hit is near 4%.
KCNK9 block: human KCNK9 channel inhibition; B-score at 10 µM; HEK293 KCNK9, FluxOR thallium flux fluorescence; active compounds read low; 1.2% of 310,000 active;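 active = ratio B-score over 3 SD below the library mean, with starting fluorescence within 5 SD of its mean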;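 also: negative B-score means less thallium flux so channel inhibition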
hERG protect: shields human hERG channel from block by proarrhythmic agents; Q12809; CHO-hERG, FluxOR thallium flux, dofetilide IC70 present; activation (rescue from dofetilide block), less the hit threshold, % at 10 µM; 0.51% of 310,000 active; AID 1511;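 active = activation above the mean of controls blocked by dofetilide plus 5 SD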;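 also: thallium influx through hERG after potassium depolarization seen as dye fluorescence rise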
PHOSPHO1 block: inhibitors of human PHOSPHO1 phosphatase | recombinant PHOSPHO1, absorbance phosphatase assay | AID 1565 | inhibition, % at 13.3 µM | Q8TCT1 | 1.1% of 290,000 active; in the data active = inhibition above about 60%
KCNQ1 block: human KCNQ1 channel inhibition; P51787; CHO-K1 KCNQ1, FluxOR thallium flux fluorescence; active compounds read high; B-score at 10 µM; 1.3% of 310,000 active; AID 2642;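 active = compounds whose thallium flux B-score, printed positive for inhibition, exceeds three library SD while starting fluorescence stays within three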;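 also: channel opened by potassium depolarization with thallium stimulus after 20 min compound exposure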
Target sequence (P51787 whole entry, looked up): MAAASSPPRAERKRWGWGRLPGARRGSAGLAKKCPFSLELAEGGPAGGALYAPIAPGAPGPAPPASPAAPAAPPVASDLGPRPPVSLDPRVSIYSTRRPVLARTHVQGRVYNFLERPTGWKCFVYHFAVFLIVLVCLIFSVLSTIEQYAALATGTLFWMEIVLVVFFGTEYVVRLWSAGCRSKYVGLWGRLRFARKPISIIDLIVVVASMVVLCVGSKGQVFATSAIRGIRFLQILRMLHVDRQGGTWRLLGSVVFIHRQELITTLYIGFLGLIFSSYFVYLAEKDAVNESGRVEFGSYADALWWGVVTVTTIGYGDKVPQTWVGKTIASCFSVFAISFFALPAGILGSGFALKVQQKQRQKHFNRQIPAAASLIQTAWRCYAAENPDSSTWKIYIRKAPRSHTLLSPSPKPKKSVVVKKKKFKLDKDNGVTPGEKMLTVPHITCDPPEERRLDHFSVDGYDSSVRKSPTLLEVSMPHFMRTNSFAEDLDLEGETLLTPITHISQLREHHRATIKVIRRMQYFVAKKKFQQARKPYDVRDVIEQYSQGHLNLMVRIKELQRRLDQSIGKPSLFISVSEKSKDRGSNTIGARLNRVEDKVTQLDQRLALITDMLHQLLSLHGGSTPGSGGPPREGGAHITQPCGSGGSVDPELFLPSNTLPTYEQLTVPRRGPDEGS
KCNQ1 act: potentiates or activates the human KCNQ1 potassium channel | P51787 | B-score at 10 µM | CHO-K1 KCNQ1, thallium flux FluxOR fluorescence; active compounds read high | 0.35% of 310,000 active;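 active = fluorescence ratio B-score, a plate-corrected score, at least three library SD, with initial intensity B-score within 5 SD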
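Doses: Single concentration per compound, DMSO matched to controls | Test system: KCNQ1-transfected CHO-K1 cells | Timing: 90 min dye loading and 20 min compound exposure, both at room temperature | Measured by: Kinetic FluxOR thallium fluorescence, 10-s 1-Hz baseline, 110-s post-stimulus read | Medium: Assay buffer with matched DMSO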
KCNK3 block: human KCNK3 channel inhibition, primary screen | O14649 | CHO-KCNK3 thallium flux, FluxOR fluorescence; active compounds read low | B-score at 10 µM | 0.84% of 340,000 active | AID 602410;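 active = B-score under library mean minus 4 SD, starting fluorescence ratio at most library mean plus 5 SD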;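 also: more negative B-score means stronger inhibition of thallium flux through KCNK3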
KCNK9 block conf: human KCNK9 inhibitor confirmation. inhibition, % at 10 µM. shares compounds with KCNK9 block. HEK293 KCNK9 cells, FluxOR thallium flux fluorescence. 43% of 4,900 active;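 active = thallium signal inhibited by more than 5 SD of the compound-free buffer control wells, on both duplicate plates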;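 also: 0% = assay buffer control wells without compound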
Kir21 sel: mouse Kir2.1 off-target activity of KCNK9 modulators. shares compounds with KCNK9 block. AID 492993. Kir2.1 cells, FluxOR thallium flux fluorescence. inhibition, % at 10 µM. 4% of 4,900 active;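 active = thallium signal drop more than 5 SD beyond the mean of the no-compound control wells, seen in both duplicate plates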;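 also: signal is fluorescence rise after thallium addition divided by baseline fluorescence; plate controls were assay buffer only for no effect and full block by chlorpromazine control for full effect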
HEK293 Tl ctr: second counter-screen for KCNK9 modulators: effect in non-induced cells; shares compounds with KCNK9 block; non-induced KCNK9-HEK293, FluxOR thallium flux; inhibition, % at 10 µM; 40% of 4,900 active; AID 492997;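 active = thallium signal drop beyond 5 SD of the untreated control mean, on both duplicate plates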;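 also: plate controls were buffer only IC0 wells for no effect and SID17386958 at its maximal inhibitory level for full effect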
Starred values were filed as active, the others as inactive; i = inactive; · = no result given.

SMILES	KCNK9 block	hERG protect	PHOSPHO1 block	KCNQ1 block	KCNQ1 act	KCNK3 block	KCNK9 block conf	Kir21 sel	HEK293 Tl ctr
CCCN1C(=O)c2ccccc2NC1c1ccc(Br)cc1 (configuration not stated)	i	-3.6	13.7	i	i	i	·	·	·
COc1ccc(Cl)cc1NS(=O)(=O)c1cccc(C(=O)N2CC(C)OC(C)C2)c1 (configuration not stated)	·	·	·	·	·	i	·	·	·
COc1ccc(OC)c(S(=O)(=O)NCC(c2cccs2)N2CCc3ccccc3C2)c1 (configuration not stated)	-9.09*	-7.7	·	i	i	i	i	i	i
CCCC1CCC(=C(C#N)C(N)=O)CC1 (configuration not stated)	-8.78*	-7.3	12.3	i	i	i	i	i	i
C=C1CCC2C(C)(C)[C@@H](O)CC[C@@]2(C)[C@@H]1COc1ccc2ccc(=O)oc2c1 (some centres not stated)	i	-6.8	2.5	i	i	i	·	·	·
CCOc1ccccc1C(=O)Nc1cc(OC)ccc1OC	i	-9.0	0.9	i	i	i	·	·	·
CN(C)c1nccc(N(Cc2ccccc2)Cc2ccccc2)c1C#N	i	-6.0	10.1	i	i	i	i	i	24.0%*
CCOC(=O)Cn1c(S(=O)(=O)Cc2ccc(F)cc2)nc(-c2ccccc2)c1-c1ccccc1	-9.07*	-7.1	-5.7	i	i	i	33.5%*	i	39.0%*
CC1CCN(C(=O)CN(c2ccc(Cl)c(C(F)(F)F)c2)S(C)(=O)=O)CC1	i	-7.4	-1.2	i	i	i	·	·	·
COC(=O)c1ccc(C(=O)OC)c(NC(=O)COC(=O)CC2CC3CCC2C3)c1 (configuration not stated)	-13.3*	-12.1	6.1	i	i	-13.9*	50.5%*	i	29.0%*
COc1cc(-n2c(C)nc3cccnc32)c(Cl)cc1C(=O)O	i	-10.7	30.8	i	i	i	·	·	·
O=C(O)CCN1C(=O)c2ccc(NC(=O)COc3ccccc3)cc2C1=O	i	-1.2	42.8	i	i	i	·	·	·
COc1ccc(C(=O)C(OC(=O)c2ccccc2)c2ccccc2)cc1 (configuration not stated)	-13.6*	-6.4	27.0	i	i	i	53.0%*	i	30.0%*
CCC(c1nnnn1C(C)C)N1CCN(C2CCCC2)CC1 (configuration not stated)	i	-8.1	-12.0	i	i	i	·	·	·
Oc1oc(-c2ccccc2)nc1C=Nc1cccc2ccccc12	-9.91*	0.3	18.0	i	i	i	i	i	45.0%*
COc1ccc(C2CC(=O)Oc3c(C(CCN4CCCCC4)c4ccc(N(C)C)cc4)c(OC)cc(OC)c32)cc1 (configuration not stated)	i	-9.6	-0.6	i	i	i	·	·	·
N#Cc1ccccc1-c1ccccc1C(=O)N1CCCCC1	-19.2*	-2.5	13.8	i	i	i	i	i	i
CCOC(=O)CNC(=O)C1COc2ccccc2O1 (configuration not stated)	i	-9.0	6.2	i	i	i	·	·	·
CCc1nnc(NC(=O)CSc2nnc3ncccn23)s1	i	-8.5	-17.9	i	i	i	·	·	·
CCCCCCCn1c2c(c(=N)c3c1CCC3)CCCC2	-9.85*	-28.2	19.0	6*	i	i	69.5%*	77.5%*	36.5%*
Cc1cc(NC(=O)CSc2nc3ccccc3c(=O)n2CCCC(=O)NCc2ccco2)n[nH]1	i	-14.0	-5.3	i	i	i	·	·	·
O=C(C1=C[C@@H](c2coc3ccccc3c2=O)C[C@@H](OCCCCO)O1)N1CCN(Cc2ccc3c(c2)OCO3)CC1	i	-24.5	-28.1	i	i	i	·	·	·
COc1ccc(S(=O)(=O)N(CC(=O)NC2CCCC2)c2ccccc2OC)cc1	i	-9.5	-19.7	i	i	i	·	·	·

Screens as filed in PubChem.
